# Experimental data gathered from unrelated publications.
# Organism: Streptococcus pneumoniae
# Effect on: microbial growth
SMILES,method,strain,time,MIC [µg/mL]
CN(C)[C@@H]1C(O)=C(C(N)=O)C(=O)[C@@]2(O)C(O)=C3C(=O)c4c(cc5cc(N)ccc5c4O)C[C@H]3C[C@@H]12,broth dilution,ATCC49619,,1
CN(C)c1cc(NC(=O)CNC(C)(C)C)c(O)c2c1C[C@H]1C[C@H]3[C@H](N(C)C)C(O)=C(C(N)=O)C(=O)[C@@]3(O)C(O)=C1C2=O,,157E,,< 0.06
O=[N+]([O-])c1ccc(O)c2ncccc12,broth dilution,ATCC49619,,8
O=c1[nH]cc(F)c(=O)[nH]1,broth dilution,,24 h,0.125
O=C1NC(=S)S/C1=C\c1ccc(-c2ccc(N(c3ccccc3)c3ccccc3)cc2)c2ccccc12,broth dilution,ATCC49619,,1000
N=C(N)NN=Cc1ccc(OC/C=C\COc2ccc(C=NNC(=N)N)cc2)cc1,,D39,16 h,≤ 3
O=C1NC(=S)N/C1=C\c1ccc(-c2ccc(N(c3ccccc3)c3ccccc3)cc2)cc1,broth dilution,ATCC49619,,> 1000
CN(C)[C@@H]1C(O)=C(C(N)=O)C(=O)[C@@]2(O)C(O)=C3C(=O)c4c(cc5ccc(-c6ccccc6)cc5c4O)C[C@H]3C[C@@H]12,broth dilution,ATCC49619,,32
COc1cc(Cc2cnc(N)nc2N)cc(OC)c1OC,broth dilution,,24 h,0.25
O=C(O)CN1C(=O)/C(=C/c2c3ccccc3c(-c3ccc(N(c4ccccc4)c4ccccc4)cc3)c3ccccc23)NC1=S,broth dilution,ATCC49619,,> 1000
CN(C)c1ccc(O)c2c1C[C@H]1C[C@H]3[C@H](N(C)C)C(O)=C(C(N)=O)C(=O)[C@@]3(O)C(O)=C1C2=O,,157E,,< 0.06
O=C1NC(=S)S/C1=C\c1ccc(-c2ccc(N(c3ccccc3)c3ccccc3)cc2)cc1,broth dilution,ATCC49619,,1000
C[C@@H](O)[C@H]1C(=O)N2C(C(=O)O)=C(S[C@@H]3CN[C@H](C(=O)N(C)C)C3)[C@H](C)[C@H]12,broth dilution,ATCC49619,,0.25
CN(C)[C@@H]1C(O)=C(C(N)=O)C(=O)[C@@]2(O)C(O)=C3C(=O)c4c(cc5ccc(CN6CC(C#N)C6)cc5c4O)C[C@H]3C[C@@H]12,broth dilution,ATCC49619,,0.5
